Values joined by “and” are separate entries in the source; they are usually repeats but may differ in a detail not shown here. Equal values may be shown once.
Legend:
Mus musculus [1] = experiment: Antitumor activity measured as Body weight change (BWC) between day 1 and 5 at 0.11 […] dose against po inoculated P388 leukemia in CDF1 mice; type: functional
Procedure, shortened: (§1)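 Male CDF1 mice (18-22 g; 6 per dose, 24 controls) received 10^6 viable P388 cells sc on day 0. Drugs in 0.3% hydroxypropylcellulose/saline were given ip or orally, daily for 4 days from 24 h and again on day 10. Survival was followed to day 40. T/C = MST ratio ×100. BWC covers day 1 to day 5. Toxicity was judged by NCI norms.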

Mus musculus [2] = experiment: Antitumor activity measured as T/C at 0.052 […] dose against ip inoculated P388 leukemia in CDF1 mice; type: functional
Procedure, shortened: (§2)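 Groups of six male CDF1 mice (18-22 g) were inoculated ip on day 0 with 1×10^6 viable P388 ascites cells from DBA/2 passage, suspended in chilled 0.9% saline. Drugs were suspended in 0.3% hydroxypropylcellulose in saline and given ip daily for 4 days starting at 24 h. Survival was followed to day 40. T/C = treated/control MST ×100, with 24 controls. BWC = mean weight change from day 1 to day 5.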

Mus musculus [3] = experiment: Antitumor activity measured as T/C at 0.11 […] dose against po inoculated P388 leukemia in CDF1 mice; type: functional; procedure, shortened: as §1
Mus musculus [4] = experiment: Antitumor a dose 0.11 […] against po inoculated P388 leukemia in CDF1 mice; type: functional; procedure, shortened: as §1
Mus musculus [5] = experiment: Antitumor a dose 0.035 nmol/kg against ip inoculated P388 leukemia in CDF1 mice; type: functional; procedure, shortened: as §2
Mus musculus [6] = experiment: Antitumor activity measured as Body weight change (BWC) between day 1 and 5 at 0.035 […] dose against ip inoculated P388 leukemia in CDF1 mice; type: functional; procedure, shortened: as §2
Mus musculus [7] = experiment: Antitumor activity measured as T/C at 0.17 […] dose against po inoculated P388 leukemia in CDF1 mice; type: functional; procedure, shortened: as §1
Mus musculus [8] = experiment: Antitumor activity measured as Body weight change (BWC) between day 1 and 5 at 0.052 […] dose against sc inoculated P388 leukemia in CDF1 mice; type: functional; procedure, shortened: as §1
Mus musculus [9] = experiment: Antitumor a dose 0.069 […] against ip inoculated P388 leukemia in CDF1 mice; type: functional; procedure, shortened: as §2
Mus musculus [10] = experiment: Antitumor a dose 0.052 […] against ip inoculated P388 leukemia in CDF1 mice; type: functional; procedure, shortened: as §2
Mus musculus [11] = experiment: Antitumor a dose 0.17 […] against po inoculated P388 leukemia in CDF1 mice; type: functional; procedure, shortened: as §1
Mus musculus [12] = experiment: Antitumor activity measured as T/C at 0.035 […] dose against ip inoculated P388 leukemia in CDF1 mice; type: functional; procedure, shortened: as §2
Mus musculus [13] = experiment: Antitumor activity measured as T/C at 0.23 […] dose against po inoculated P388 leukemia in CDF1 mice; Toxic; type: functional, organism-based; procedure, shortened: as §1
Mus musculus [14] = experiment: Antitumor activity measured as Body weight change (BWC) between day 1 and 5 at 0.17 […] dose against po inoculated P388 leukemia in CDF1 mice; type: functional; procedure, shortened: as §1
Mus musculus [15] = experiment: Antitumor a dose 0.035 nmol/Kg against ip inoculated P388 leukemia in CDF1 mice; type: functional; procedure, shortened: as §2
Mus musculus [16] = experiment: Antitumor activity measured as Body weight change (BWC) between day 1 and 5 at 0.069 […] dose against sc inoculated P388 leukemia in CDF1 mice; type: functional; procedure, shortened: as §1
Mus musculus [17] = experiment: Antitumor activity measured as Body weight change (BWC) between day 1 and 5 at 0.052 […] dose against ip inoculated P388 leukemia in CDF1 mice; type: functional; procedure, shortened: as §2
Mus musculus [18] = experiment: Antitumor a dose 0.23 […] against po inoculated P388 leukemia in CDF1 mice; Toxic; type: toxicity, organism-based; conditions: in vivo; procedure, shortened: as §1
Mus musculus [19] = experiment: Antitumor activity measured as Body weight change (BWC) between day 1 and 5 at 0.069 […] dose against ip inoculated P388 leukemia in CDF1 mice; type: functional; procedure, shortened: as §2
Mus musculus [20] = experiment: Antitumor activity measured as T/C at 0.069 […] dose against ip inoculated P388 leukemia in CDF1 mice; type: functional; procedure, shortened: as §2
Mus musculus [21] = experiment: Antitumor activity measured as Body weight change (BWC) between day 1 and 5 at 0.035 […] dose against sc inoculated P388 leukemia in CDF1 mice; type: functional; procedure, shortened: as §1
Mus musculus [22] = experiment: Antitumor activity measured as Body weight change (BWC) between day 1 and 5 at 0.066 […] dose against ip inoculated P388 leukemia in CDF1 mice; type: functional; procedure, shortened: as §2
Mus musculus [23] = experiment: Antitumor a dose 0.050 […] against ip inoculated P388 leukemia in CDF1 mice; type: functional; procedure, shortened: as §2
Mus musculus [24] = experiment: Antitumor activity measured as Body weight change (BWC) between day 1 and 5 at 0.033 […] dose against sc inoculated P388 leukemia in CDF1 mice; type: functional; procedure, shortened: as §1
Mus musculus [25] = experiment: Antitumor activity measured as T/C at 0.16 […] dose against po inoculated P388 leukemia in CDF1 mice; Toxic; type: toxicity, organism-based; conditions: in vivo; procedure, shortened: as §1
Mus musculus [26] = experiment: Antitumor a dose 0.11 […] against po inoculated P388 leukemia in CDF1 mice; Toxic; type: toxicity, organism-based; conditions: in vivo; procedure, shortened: as §1
Mus musculus [27] = experiment: Antitumor activity measured as T/C at 0.066 […] dose against ip inoculated P388 leukemia in CDF1 mice; type: functional; procedure, shortened: as §2
Mus musculus [28] = experiment: Antitumor a dose 0.066 […] against ip inoculated P388 leukemia in CDF1 mice; Toxic; type: toxicity, organism-based; conditions: in vivo; procedure, shortened: as §1
Mus musculus [29] = experiment: Antitumor a dose 0.033 nmol/Kg against ip inoculated P388 leukemia in CDF1 mice; type: functional; procedure, shortened: as §2
Mus musculus [30] = experiment: Antitumor activity measured as T/C at 0.050 […] dose against ip inoculated P388 leukemia in CDF1 mice; type: functional; procedure, shortened: as §2
Mus musculus [31] = experiment: Antitumor activity measured as Body weight change (BWC) between day 1 and 5 at 0.050 […] dose against sc inoculated P388 leukemia in CDF1 mice; type: functional; procedure, shortened: as §1
Mus musculus [32] = experiment: Antitumor activity measured as T/C at 0.066 […] dose against ip inoculated P388 leukemia in CDF1 mice; Toxic; type: toxicity, organism-based; conditions: in vivo; procedure, shortened: as §1
Mus musculus [33] = experiment: Antitumor activity measured as T/C at 0.11 […] dose against po inoculated P388 leukemia in CDF1 mice; Toxic; type: toxicity, organism-based; conditions: in vivo; procedure, shortened: as §1
Mus musculus [34] = experiment: Antitumor a dose 0.066 […] against po inoculated P388 leukemia in CDF1 mice; type: functional; procedure, shortened: as §1
Mus musculus [35] = experiment: Antitumor a dose 0.16 […] against po inoculated P388 leukemia in CDF1 mice; Toxic; type: toxicity, organism-based; conditions: in vivo; procedure, shortened: as §1
Mus musculus [36] = experiment: Antitumor activity measured as T/C at 0.066 […] dose against po inoculated P388 leukemia in CDF1 mice; type: functional; procedure, shortened: as §1
Mus musculus [37] = experiment: Antitumor a dose 0.033 nmol/kg against ip inoculated P388 leukemia in CDF1 mice; type: functional; procedure, shortened: as §2
Mus musculus [38] = experiment: Antitumor activity measured as Body weight change (BWC) between day 1 and 5 at 0.066 […] dose against sc inoculated P388 leukemia in CDF1 mice; type: functional; procedure, shortened: as §1
Mus musculus [39] = experiment: Antitumor activity measured as Body weight change (BWC) between day 1 and 5 at 0.066 […] dose against po inoculated P388 leukemia in CDF1 mice; type: functional; procedure, shortened: as §1
Mus musculus [40] = experiment: Antitumor activity measured as Body weight change (BWC) between day 1 and 5 at 0.050 […] dose against ip inoculated P388 leukemia in CDF1 mice; type: functional; procedure, shortened: as §2
Mus musculus [41] = experiment: Antitumor a dose 0.066 […] against ip inoculated P388 leukemia in CDF1 mice; type: functional; procedure, shortened: as §2
Mus musculus [42] = experiment: Antitumor activity measured as T/C at 0.033 […] dose against ip inoculated P388 leukemia in CDF1 mice; type: functional; procedure, shortened: as §2
Mus musculus [43] = experiment: Antitumor activity measured as Body weight change (BWC) between day 1 and 5 at 0.033 […] dose against ip inoculated P388 leukemia in CDF1 mice; type: functional; procedure, shortened: as §2

CCCCCCCCCCCCCCCC(=O)OCC(COC(=O)CCCCCCCCCCCCCCC)OC(=O)CCCc1ccc(N(CCCl)CCCl)cc1
BWC (Mus musculus [1]): -3.5 g
T/C (Mus musculus [2]): 220% and 148%
T/C (Mus musculus [3]): 168%
MST (Mus musculus [4]): 24.5 days
MST (Mus musculus [5]): 17 days
BWC (Mus musculus [6]): -1.6 g
T/C (Mus musculus [7]): 234%
BWC (Mus musculus [8]): -2.55 g
MST (Mus musculus [9]): 26.5 days and 23.5 days
MST (Mus musculus [10]): 22 days and 21.5 days
MST (Mus musculus [11]): 34 days
T/C (Mus musculus [12]): 170% and 141%
T/C (Mus musculus [13]): Toxic
BWC (Mus musculus [14]): -3.9 g
MST (Mus musculus [15]): 20.5 days
BWC (Mus musculus [16]): -3.95 g
BWC (Mus musculus [17]): -2 g
MST (Mus musculus [18]): Toxic
BWC (Mus musculus [19]): -2.6 g
T/C (Mus musculus [20]): 265% and 162%
BWC (Mus musculus [21]): -2.35 g

O=C(O)CCCc1ccc(N(CCCl)CCCl)cc1 [CHLORAMBUCIL]
BWC (Mus musculus [22]): -3.4 g
MST (Mus musculus [23]): 19.5 days and 21.5 days
BWC (Mus musculus [24]): -2.55 g
T/C (Mus musculus [25]): Toxic
MST (Mus musculus [26]): Toxic
T/C (Mus musculus [27]): 230%
MST (Mus musculus [28]): Toxic
MST (Mus musculus [29]): 19.5 days
T/C (Mus musculus [30]): 195% and 148%
BWC (Mus musculus [31]): -2.95 g
T/C (Mus musculus [32]): Toxic
T/C (Mus musculus [33]): Toxic
MST (Mus musculus [34]): 22.5 days
MST (Mus musculus [35]): Toxic
T/C (Mus musculus [36]): 155%
MST (Mus musculus [37]): 16.9 days
BWC (Mus musculus [38]): -3.95 g
BWC (Mus musculus [39]): -4.15 g
BWC (Mus musculus [40]): -2.9 g
MST (Mus musculus [41]): 23 days
T/C (Mus musculus [42]): 169% and 134%
BWC (Mus musculus [43]): -2.2 g
